Screening data (PubChem)
Most compounds without a hit are left out; they make up all but 4.3% or so of the library.
STAT3 blocker – inhibitors of IL-6 induced STAT3 signaling. U3A cells, IL-6 STAT3-luciferase reporter, luminescence; host cell line lacks STAT1. inhibition, % at 5.5 µM. hit rate 0.89% among 190,000. AID 862;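 active means inhibition above the mean inhibition across all screened compounds plus 3 SD, cut at about 44% in these data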;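 further: 0% = DMSO only wells and 100% = 100 µM nifuroxazide control wells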
STAT1 inh – inhibitors of IFN-gamma induced STAT1 signaling | NIH 3T3 STAT1-luciferase reporter, luminescence | inhibition, % at 5.5 µM | hit rate 0.35% among 200,000;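 active means inhibition above a set limit, the mean inhibition across all tested compounds plus 3 SD, cut at about 34% in these data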;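 further: 0% = IFN-gamma with DMSO and 100% = IFN-gamma with 300 µM nifuroxazide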
STAT3 act – activators of IL-6 induced STAT3 signaling. U3A cells, IL-6 STAT3-luciferase reporter, luminescence; 100% = signal with IL-6 EC80 alone. hit rate 0.91% among 190,000. activation (% of control), % at 5.6 µM;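 active means activation above the screen-wide mean of compound activation plus 3 SD, cut at about 130% in these data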;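 further: 0% = background luminescence of wells with medium and substrate only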
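Test system: Human STAT1-deficient U3A cells with stable STAT3-luciferase reporter | Also added: Interleukin-6, 33 ng/mL | Timing: Compound pre-incubation 1 h before IL-6, then 6 h stimulation at 37 °C | Technique: Luciferase reporter luminescence | Read-out: Percent of IL-6-only median luminescence | Benchmarks: IL-6-only wells as 100% reference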
STAT1 act – increases IFN-gamma driven STAT1 reporter signal; NIH 3T3 STAT1-luciferase reporter, luminescence; 100% = IFN-gamma alone, no compound; activation (% of control), % at 5.5 µM; hit rate 2.6% among 200,000;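 active means activation above the screen-wide mean activation plus 3 SD, cut at about 130% in these data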;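 further: raw ratio to IFN-gamma control signal so 100% means no change and 0% no light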
* marks the source's active call; other numbers are inactive results; . = no result given.

SMILES	STAT3 blocker	STAT1 inh	STAT3 act	STAT1 act
CC(C)(C)NC(=O)CSc1nc(O)cc(=O)[nH]1	-7	4	106	96
O=C(CCC(=O)c1cccs1)c1cccs1	18	-33	88	130*
Cc1ccc(NP(=O)(c2ccc(N(C)C)cc2NC(=O)c2cccs2)N2CCOCC2)cc1Cl (centres undefined)	-39	4	127	97
Cc1ccc(C(=O)Nc2ccc3c(c2)ncn3C)cc1	7	-42	95	139*
O=C(CCc1ccccc1)Nc1ccc2ccccc2n1	0	-56	104	149*
O=CN1CCN(C(=O)c2ccc(-c3nc4ccccc4s3)s2)CC1	31	-33	76	129*
COc1ccc(NC(=O)/C=C/c2cc(OC)c(OC)c(OC)c2)cn1	22	-1	87	100
C=CCNC(=O)/C(=C/c1cccc([N+](=O)[O-])c1)NC(=O)c1ccco1	3	5	103	95
CSc1c(CC(=O)Nc2ccc(F)cc2)n(Cc2ccccc2)c2ccccc12	10	-3	96	103
C[C@H]1COC2=C1C(=O)C(=O)c1c2ccc2c1CCCC2(C)C	.	-33	.	129*
O=C(/C=C\Nc1ccccc1Br)c1ccc2c(c1)OCO2	87*	82*	27	24
Fc1ccccc1Cn1nnc(-c2ccc3c(c2)OCO3)n1	-5	-39	108	136*
CC(C)Sc1ncnc2c1oc1ccccc12	8	-3	95	103
O=C(NCCCn1ccnc1)c1nn2c(C(F)(F)F)cc(-c3ccccc3)nc2c1Cl	14	-2	90	101
Nc1ccccc1N=Cc1ccc(-c2cccc(Cl)c2)o1	-2	-42	107	140*
NC(=O)c1ccc(N=Nc2c(-c3ccccc3)[nH]n(-c3ccccc3)c2=O)cc1	18	-3	87	102
O=C(O)c1cccc(N2C(=O)C3C4C=CC(C4=C(c4ccccc4)c4ccccc4)C3C2=O)c1 (centres undefined)	7	5	95	94
Cc1ccc(-c2nnc(OCc3cccnc3)c3ccccc23)cc1	29	-3	81	101
N#Cc1ccc(-c2ccccc2)nc1SCC(=O)c1cccc(Cl)c1	21	-3	91	103
NCCNc1ccc([N+](=O)[O-])c(NC2CC2)c1	4	2	104	98
COc1ccccc1CN1C[C@@H]2C[C@@H](c3cccc(C)c3)N3CCC[C@@]23C1=O	7	9	98	90
CN(c1cccc(NC(=O)c2ccc(C(C)(C)C)cc2)c1)S(C)(=O)=O	11	-44	94	138*
COc1ccc(CNC(=O)COC(=O)CC2CCCC2)cc1	8	11	96	90
Cc1cc(C)cc(NS(=O)(=O)c2ccc3oc(=O)ccc3c2)c1	-2	3	99	97
COc1cc(C(=O)Nc2ccc(N(C)C)cc2)c([N+](=O)[O-])cc1OC	6	-49	100	146*
SMILES	STAT3 blocker	STAT1 inh	STAT3 act	STAT1 act
Cc1ccccc1-c1nnc(-c2ccccc2C)o1	2	-33	102	130*
N#C/C(=C\c1ccc([N+](=O)[O-])o1)C(=O)Nc1ccc(F)cc1	11	14	92	87
C#CCOCCOCCOCCNc1nc(N2CCN(C(=O)Cn3cc(CCCN=C(N)N)nn3)CC2)nc(N2CCN(C(=O)[C@H]([C@@H](C)CC)n3cc(CCCN=C(N)N)nn3)CC2)n1	6	1	92	99
CC(C)(C)OC(=O)N/N=C/c1cccc([N+](=O)[O-])c1	-3	-34	104	130*
Clc1ccc(C2=NN=C3COc4ccccc4N3C2)cc1	-3	0	103	100
Cn1c(-c2c(N)n(CCc3ccccc3)c3nc4ccccc4nc23)nc2ccccc21	-35	8	126	93
CCOC(=O)c1c(NC(=O)c2cc3n(n2)C(C(F)(F)F)CC(c2cccs2)N3)sc(C)c1C (centres undefined)	-15	5	108	96
COCCn1c(NCc2ccco2)nc2c1c(=O)[nH]c(=O)n2C	11	2	95	98
CCN1/C(=C/c2cc[n+](CCCS(=O)(=O)[O-])c3ccccc23)Sc2ccccc21	4	1	99	98
COc1ccc2nc(NC(=O)Cc3cccs3)sc2c1	7	-46	95	136*
Cc1ccc(-c2cc(C(F)(F)F)c(C#N)c(SCC(=O)O)n2)cc1	-39	0	135*	98
CN1CCN(Cn2cc(/C=C/C(=O)c3ccccc3)c3ccccc32)CC1	16	-34	91	131*
COc1ccc(NC(=O)c2ccc(-c3ccccc3Cl)o2)cc1	-7	-33	104	130*
COc1ccc(OC)c(C2C(C(C)=O)=C(O)C(=O)N2c2ccc(O)cc2)c1 (centres undefined)	18	-7	94	106
O=C(N/N=C/c1cccc(O)c1)c1csc2ccccc12	8	-2	93	102
O=C(N/N=C/c1ccc(F)cc1)c1ccccc1	5	-32	97	129*
O=C(NCCC1=CCCCC1)NC1CCCCC1	0	-48	100	144*
